pEC50: −log10 of the molar value. Activity calls are given as the source filed them. The calls are words filed in the database; no cut-off is given here.
What was measured:
Human betaherpesvirus 5 [1] = assay: Antiviral activity against cidofovir HCMV AD169 clone 5 infected in human HEL cells assessed as inhibition of virus-induced cytopathicity; type: functional, organism-based; conditions: Human betaherpesvirus 5, AD169, HEL
Human betaherpesvirus 5 [2] = assay: Antiviral activity against wild type HCMV AD169 infected in HEL cells assessed as inhibition of virus-induced cytopathicity; type: functional, organism-based; conditions: Human betaherpesvirus 5, AD169, HEL
How it was run: (§1)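 HEL fibroblast cultures infected at 100 PFU input. After 2 h, residual virus was removed and compound-containing medium was added at varying concentrations, in duplicate. Cells were incubated 7 days at 37 °C, ethanol-fixed and Giemsa-stained, and cytopathicity was scored microscopically.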

Human betaherpesvirus 5 [3] = assay: Antiviral activity against foscarnet-resistant HCMV AD169 clone C infected in HEL cells assessed as inhibition of virus-induced cytopathicity; type: functional, organism-based; conditions: Human betaherpesvirus 5, AD169, HEL
Human betaherpesvirus 5 [4] = assay: Antiviral activity against ganciclovir-resistant HCMV AD169 clone 4 infected in HEL cells assessed as inhibition of virus-induced cytopathicity; type: functional, organism-based; conditions: Human betaherpesvirus 5, AD169, HEL
Human betaherpesvirus 5 [5] = assay: Antiviral activity against wild type HCMV Davis infected in HEL cells assessed as inhibition of virus-induced cytopathicity; type: functional, organism-based; conditions: Human betaherpesvirus 5, Davis; how it was run: as §1
Human betaherpesvirus 5 [6] = assay: Antiviral activity against acyclovir-resistant HCMV AD169 clone 1 infected in HEL cells assessed as inhibition of virus-induced cytopathicity; type: functional, organism-based; conditions: Human betaherpesvirus 5, AD169, HEL
Human betaherpesvirus 5 [7] = assay: Antiviral activity against HPMPA-resistant HCMV AD169 clone 2 mutant infected in HEL cells assessed as inhibition of virus-induced cytopathicity; type: functional, organism-based; conditions: Human betaherpesvirus 5, AD169, HEL
Human betaherpesvirus 5 [8] = assay: Antiviral activity against PMEDAP-resistant HCMV AD169 clone 4 infected in HEL cells assessed as inhibition of virus-induced cytopathicity; type: functional, organism-based; conditions: Human betaherpesvirus 5, AD169, HEL
Human betaherpesvirus 5 [9] = assay: Antiviral activity against HCMV Davis infected in human HEL cells assessed inhibition of virus-induced cytopathicity after 7 days postinfection; type: functional, organism-based; conditions: Human betaherpesvirus 5, Davis, 168 h
How it was run: (§2)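 HEL fibroblasts were infected at 100 PFU. After 2 h, residual virus was removed and medium with test compound was added at several concentrations, in duplicate. Cells were incubated 7 days at 37 °C, fixed with ethanol and stained with Giemsa.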

[10] = Cytotoxicity against human HEL cells assessed as reduction of growth after 3 days; type: cell-based
How it was run: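 HEL cells were seeded at 5 × 10³ cells/well and grown 24 h before compound was added at different concentrations. After 3 days at 37 °C, cells were counted with a Coulter counter. CC50, the concentration halving growth relative to untreated controls, was read from plots of cell number (% of control) against concentration.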

Human betaherpesvirus 5 [11] = assay: Antiviral activity against HCMV AD169 infected in human HEL cells assessed inhibition of virus-induced cytopathicity after 7 days postinfection; type: functional, organism-based; conditions: Human betaherpesvirus 5, AD169, HEL, 168 h; how it was run: as §2
[12] = Therapeutic index, ratio of CC50 for human HEL cells to EC50 for Varicella zoster virus; type: cell-based; conditions: read-out: Ratio CC50/EC50
How it was run: (§3)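 Index calculated as CC50 (HEL cell growth, 3 days, Coulter count) divided by EC50 from the HEL-cell antiviral assays: HCMV cytopathicity at 7 days for line 18, VZV plaque reduction at 5 days for line 19.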

[13] = Therapeutic index, ratio of CC50 for human HEL cells to EC50 for Human cytomegalovirus; type: cell-based; conditions: read-out: Ratio CC50/EC50; how it was run: as §3
Human alphaherpesvirus 3 [14] = assay: Antiviral activity against thymidine kinase expressing Varicella zoster virus Oka infected in human HEL cells assessed reduction in viral plaque formation; type: functional, organism-based; conditions: Human alphaherpesvirus 3, Oka
How it was run: (§4)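 Confluent HEL cell monolayers were inoculated with VZV at 20 PFU per well. Residual virus was removed after 2 h, and compound was added at varying concentrations, in duplicate.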

[15] = Cytotoxicity against human HEL cells assessed as morphological alteration after 3 days; type: cell-based
How it was run: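 HEL cultures were examined under the microscope. MCC was recorded as the compound concentration causing a microscopically detectable alteration of normal cell morphology.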

Human alphaherpesvirus 3 [16] = assay: Antiviral activity against thymidine kinase deficient Varicella zoster virus 07/1 infected in human HEL cells assessed reduction in viral plaque formation; type: functional, organism-based; conditions: Human alphaherpesvirus 3, HEL; how it was run: as §4
Human alphaherpesvirus 3 [17] = assay: Antiviral activity against Varicella zoster virus YS infected in human HEL cells assessed reduction in viral plaque formation; type: functional, organism-based; conditions: Human alphaherpesvirus 3, YS
[18] = test system: Vesicular stomatitis virus; assay: Antiviral activity against VSV infected in human HEL cells; type: functional, organism-based
Human alphaherpesvirus 1 [19] = assay: Antiviral activity against acyclovir-resistant […]-deficient HSV1 infected in human HEL cells; type: functional, organism-based
[20] = test system: Respiratory syncytial virus; assay: Antiviral activity against RSV infected in human HeLa cells; type: functional, organism-based
[21] = test system: Vesicular stomatitis virus; assay: Antiviral activity against VSV infected in human HeLa cells; type: functional, organism-based
Vaccinia virus = assay: Antiviral activity against Vaccinia virus infected in human HEL cells; type: functional, organism-based; conditions: Orthopoxvirus vaccinia
Punta Toro virus = assay: Antiviral activity against Punta Toro virus infected in african green monkey Vero cells; type: functional, organism-based
Human alphaherpesvirus 1 [22] = assay: Antiviral activity against HSV1 KOS infected in human HEL cells; type: functional, organism-based
[23] = test system: Mammalian orthoreovirus 3; assay: Antiviral activity against Reovirus 3 infected in african green monkey Vero cells; type: functional, organism-based
Human alphaherpesvirus 2 = assay: Antiviral activity against HSV2 infected in human HEL cells; type: functional, organism-based
Sindbis virus = assay: Antiviral activity against Sindbis virus infected in african green monkey Vero cells; type: functional, organism-based
Coxsackievirus B4 [24] = assay: Antiviral activity against Coxsackievirus B4 infected in african green monkey Vero cells; type: functional, organism-based
Coxsackievirus B4 [25] = assay: Antiviral activity against Coxsackievirus B4 infected in human HeLa cells; type: functional, organism-based
Human respirovirus 3 = assay: Antiviral activity against Parainfluenza virus 3 infected in african green monkey Vero cells; type: functional, organism-based
Human alphaherpesvirus 3 [26] = assay: Antiviral activity against Varicella zoster virus YSR infected in human HEL cells assessed reduction in viral plaque formation; type: functional, organism-based; conditions: Human alphaherpesvirus 3, YSR

SMILES | pEC50 (Human betaherpesvirus 5 [1]) | pEC50 (Human betaherpesvirus 5 [2]) | pEC50 (Human betaherpesvirus 5 [3]) | pEC50 (Human betaherpesvirus 5 [4]) | pEC50 (Human betaherpesvirus 5 [5]) | pEC50 (Human betaherpesvirus 5 [6]) | pEC50 (Human betaherpesvirus 5 [7]) | pEC50 (Human betaherpesvirus 5 [8]) | pEC50 (Human betaherpesvirus 5 [9]) | CC50 at 72 h [10] | pEC50 (Human betaherpesvirus 5 [11]) | pEC50 (Human alphaherpesvirus 3 [14]) | MCC at 72 h [15] | pEC50 (Human alphaherpesvirus 3 [16]) | pEC50 (Human alphaherpesvirus 3 [17]) | Activity [18] | Activity (Human alphaherpesvirus 1 [19]) | Activity [20] | Activity [21] | Activity (Vaccinia virus) | further results
Nc1ncnc2c1ncn2C[C@@H](CO)OCP(=O)(O)O | 5.68 | 6.77 | 7.44 | 5.68 | 6.70 | 7.10 | 5.72 | 6.92 | – | – | – | – | – | – | – | – | – | – | – | – | –
O=S1(=O)C=C(OCc2ccccc2)C(Cc2ccccc2)(Cc2ccccc2)O1 | – | – | – | – | – | – | – | – | < 4.30 | 200 µM | 4.30 | < 5.30 | 200 µM | 5.30 | – | – | – | – | – | – | selectivity ratio [12]: ≤ 4; selectivity ratio [13]: ≤ 4
CCC1(Cc2ccccc2)OS(=O)(=O)C=C1OCc1ccccc1Cl (racemic) | – | – | – | – | – | – | – | – | < 5.40 | 38 µM | < 5.40 | 5.06 | ≥ 20 µM | 5.00 | < 5.30 | – | – | – | – | – | –
CCC1(Cc2ccccc2)OS(=O)(=O)C=C1OCCc1ccccc1 (racemic) | – | – | – | – | – | – | – | – | 5.03 | 48 µM | 5.16 | 5.24 | ≥ 20 µM | 5.12 | – | inactive | inactive | inactive | inactive | inactive | Activity (Punta Toro virus): inactive; Activity (Human alphaherpesvirus 1 [22]): inactive; Activity [23]: inactive; Activity (Human alphaherpesvirus 2): inactive; Activity (Sindbis virus): inactive; Activity (Coxsackievirus B4 [24]): inactive; Activity (Coxsackievirus B4 [25]): inactive
CCC1(Cc2ccccc2)OS(=O)(=O)C=C1OCc1ccc(Cl)cc1 (racemic) | 4.96 | 4.96 | 5.02 | 4.96 | 4.96 | 5.96 | 5.00 | 4.92 | 5.01 | > 200 µM | 4.98 | 5.12 | ≥ 50 µM | 5.24 | 5.00 | inactive | inactive | inactive | inactive | inactive | Activity (Punta Toro virus): inactive; Activity (Human alphaherpesvirus 1 [22]): inactive; Activity [23]: inactive; Activity (Human alphaherpesvirus 2): inactive; Activity (Sindbis virus): inactive; Activity (Coxsackievirus B4 [24]): inactive; Activity (Coxsackievirus B4 [25]): inactive
CCC1(Cc2ccccc2)OS(=O)(=O)C=C1OCc1ccccc1 (racemic) | – | – | – | – | – | – | – | – | 5.03 | 200 µM | 4.89 | 5.19 | ≥ 50 µM | 5.25 | 5.44 | inactive | inactive | inactive | inactive | inactive | Activity (Human respirovirus 3): inactive; selectivity ratio [12]: ≥ 5; selectivity ratio [13]: ≥ 5; Activity (Punta Toro virus): inactive; Activity (Human alphaherpesvirus 1 [22]): inactive; Activity [23]: inactive; Activity (Human alphaherpesvirus 2): inactive; Activity (Sindbis virus): inactive; Activity (Coxsackievirus B4 [24]): inactive; Activity (Coxsackievirus B4 [25]): inactive
CCC1(Cc2ccccc2)OS(=O)(=O)C=C1OCc1ccc(F)cc1 (racemic) | – | – | – | – | – | – | – | – | 5.15 | > 50 µM | 4.82 | 5.07 | ≥ 50 µM | 5.07 | 4.98 | – | – | – | – | – | pEC50 (Human alphaherpesvirus 3 [26]): 5.03
CCC1(Cc2ccccc2)OS(=O)(=O)C=C1OCc1ccc(OC)cc1 (racemic) | – | – | – | – | – | – | – | – | 3.85 | > 200 µM | 3.70 | 3.92 | ≥ 200 µM | 3.97 | – | inactive | inactive | inactive | inactive | inactive | Activity (Punta Toro virus): inactive; Activity (Human alphaherpesvirus 1 [22]): inactive; Activity [23]: inactive; Activity (Human alphaherpesvirus 2): inactive; Activity (Sindbis virus): inactive; Activity (Coxsackievirus B4 [24]): inactive; Activity (Coxsackievirus B4 [25]): inactive
Nc1nc2c(ncn2COCCO)c(=O)[nH]1 [ACYCLOVIR] | – | 4.82 | – | – | – | – | – | – | – | 733 µM | – | 5.96 | > 200 µM | 4.14 | – | – | – | – | – | – | –
Nc1ccn(C[C@@H](CO)OCP(=O)(O)O)c(=O)n1 [CIDOFOVIR] | 6.00 | 7.12 | 7.35 | 6.13 | 7.16 | 7.02 | 6.26 | 7.04 | 6.30 | 74 µM | 6.52 | – | > 150 µM | – | – | – | – | – | – | – | –
O=C(O)P(=O)(O)O [FOSCARNET] | 4.96 | 4.89 | 4.02 | 4.70 | 4.96 | 4.46 | 4.89 | 4.20 | – | – | – | – | – | – | – | – | – | – | – | – | –
Nc1nc2c(ncn2COC(CO)CO)c(=O)[nH]1 [GANCICLOVIR] | 5.40 | 6.15 | – | 5.37 | 6.18 | 6.16 | 5.92 | 5.46 | 5.44 | 134 µM | – | – | > 400 µM | – | – | – | – | – | – | – | –
Nc1nc(N)c2ncn(CCOCP(=O)(O)O)c2n1 [PMEDAP] | 5.46 | 5.08 | 4.60 | 5.72 | 5.11 | < 4.30 | 6.09 | 4.43 | – | – | – | – | – | – | – | – | – | – | – | – | –

Source: ChEMBL document CHEMBL1152768, “4-Benzyloxy-gamma-sultone derivatives: discovery of a novel family of non-nucleoside inhibitors of human cytomegalovirus and varicella zoster virus” (J Med Chem, 2009)
